Sampled rows, rich in hits. Any-hit rate of the full collection: about 2.4%.
SR-BI HDL uptake: blocks mouse SR-BI lipid uptake from DiI-HDL. inhibition, % at 12.5 µM. ldlA[mSR-BI] CHO cells, DiI-HDL uptake fluorescence, 3 h. 0.96% of 320,000 active. AID 488896. Q61009;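 active means mean replicate inhibition of at least 70% and a set share of replicates each scoring 70 or more; inconclusive means meets just one of the two criteria; inactive means fails both criteria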
m5-HT2A agonist: mouse HTR2A agonism via beta-arrestin recruitment. AID 624169. P35363. 0.66% of 360,000 active. activation, % at 7.6 µM. CHO-K1 mHTR2A beta-arrestin complementation, luminescence; percent of 30 µM serotonin response;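 active means activation above a run cutoff, the mean activation of all tested compounds plus 3 SD, cut at about 14% in these data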
Target sequence (P35363 whole entry, looked up): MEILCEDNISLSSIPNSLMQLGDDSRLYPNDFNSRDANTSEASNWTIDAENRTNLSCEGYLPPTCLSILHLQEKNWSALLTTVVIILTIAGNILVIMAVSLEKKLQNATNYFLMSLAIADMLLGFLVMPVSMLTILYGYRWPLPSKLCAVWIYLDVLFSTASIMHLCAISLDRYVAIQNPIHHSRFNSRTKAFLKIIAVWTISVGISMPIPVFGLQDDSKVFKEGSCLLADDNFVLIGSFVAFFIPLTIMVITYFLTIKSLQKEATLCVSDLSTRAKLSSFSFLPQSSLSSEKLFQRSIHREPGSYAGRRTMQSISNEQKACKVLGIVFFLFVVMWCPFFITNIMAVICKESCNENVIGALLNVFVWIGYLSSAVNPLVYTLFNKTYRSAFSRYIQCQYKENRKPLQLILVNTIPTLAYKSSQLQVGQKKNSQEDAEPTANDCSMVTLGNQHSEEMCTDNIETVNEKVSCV
SR-BI DiI-HDL act: SR-BI HDL lipid transfer activation. CHO ldlA[mSR-BI] cells, DiI-HDL uptake fluorescence, 3 h; 100 = double the neutral-control signal. activation, % at 12.5 µM. 0.096% of 320,000 active;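 active means mean replicate activation of at least 60% and every replicate at or above 60%; inconclusive means mean or all-replicate condition met, but not both; inactive means mean below 60% and not all replicates reaching 60%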
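Test system: SR-BI-overexpressing, LDLR-lacking CHO cells. Measured by: DiI fluorescence, bottom read. Medium: Ham's F12 with 0.5% BSA, HEPES 25 mM, pH 7.4. Timing: 3 h uptake period with compound, 37 °C.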
Ins promoter up: MIN6 insulin promoter up-regulation; MIN6 insulin promoter-GFP reporter, high-content imaging; active compounds read high; z-score at 5 µM; 0.3% of 190,000 active; AID 1625;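 active means z-score above 3 at 5 µM with at least 500 cells counted in the well; inconclusive means wells under 500 cells, flagged as cytotoxic or low count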
beta cell repl: MIN6 beta-cell proliferation induction; 0.29% of 330,000 active; proliferation, % at 10 µM; MIN6 cells proliferation, ATPlite luminescence, 48 h; cells starved in 0.2% serum; 100% = growth in 10% serum;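 active means compounds whose signal lies at least 3.5 SD above the mean of all wells on their plate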
Calb FLC: C. albicans growth modulation with fluconazole; C. albicans CaCi-2 + fluconazole, Alamar Blue growth, 48 h; growth inhibition, % (concentration not given with the values); 0.57% of 300,000 active;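 active means growth inhibition above about 58% in most replicates, limit read from the data, passing the limit was not always enough; inconclusive means exactly half the replicates above a set limit; inactive means most replicates below a set limit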;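 further: all wells also contain fluconazole at 8 µg/ml as a sub-toxic cotreatment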
Large screens that a line does not name were inactive.

COc1cc(C(=O)Nc2ccc(N3CCCS3(=O)=O)cc2)c([N+](=O)[O-])cc1OC	SR-BI HDL uptake 81 (no result: Ins promoter up)
COc1ccc2ccccc2c1CN1CCN(C(=O)c2ccccc2)CC1	none
CCOc1ccc(NC(=O)CNC(=O)c2cn(-c3ccccc3OC)c(=O)c3ccccc23)cc1	none
COc1cccc(Nc2nc(-c3sc(NC(=O)CC(C)C)nc3C)cs2)c1	SR-BI HDL uptake 86
Nc1ncnc2c1ncn2[C@@H]1O[C@H](C(=O)N[C@@H](CO)Cc2ccccc2)[C@@H](O)[C@H]1O	none (no result: SR-BI HDL uptake, SR-BI DiI-HDL act, Ins promoter up, beta cell repl, Calb FLC)
COc1cc(/C=N/NC(N)=S)ccc1OCC(=O)Nc1ccc(C)cc1	none
CCOC(=O)C(Cc1cc(N)c(Oc2ccc(OC)cc2)c(N)c1)NC(C)=O (configuration not stated)	none (no result: Ins promoter up, beta cell repl, Calb FLC)
COc1ccccc1C(=O)COC(=O)c1cc([N+](=O)[O-])ccc1N1CCOCC1	SR-BI HDL uptake 85 (no result: Ins promoter up)
COc1cc(NC(=O)c2ccccc2)c(OC)cc1NC(=O)CN1C(=O)NC2(CCCCC2)C1=O	SR-BI HDL uptake 77 (no result: Ins promoter up, Calb FLC)
CC(=O)Oc1cc2c(cc1Cl)C(c1cccs1)CC1(CC(C)(C)NC(=S)N1)O2 (configuration not stated)	SR-BI HDL uptake 75
COc1ccc(CCN2C(=O)COc3ccccc3C2C(=O)NC(C)(C)C)cc1OC (configuration not stated)	none (no result: SR-BI HDL uptake, SR-BI DiI-HDL act, Ins promoter up, beta cell repl, Calb FLC)
COc1cc(NC(=O)c2ccc(F)cc2)ccc1NC(=O)c1cc2ccccc2o1	none (no result: Ins promoter up)
CCOc1ccccc1C(=O)Nc1cccc(-c2ccc(N3CCOCC3)nn2)c1	none (no result: Ins promoter up)
CC1CC(C)(C)N2C(=O)C3(Nc4ccccc4S3)c3cccc1c32 (configuration not stated)	none (no result: Ins promoter up)
O=C(N/N=C/c1ccoc1)c1cccc(OC(F)(F)C(F)F)c1	none (no result: Ins promoter up)
O=C(O)c1ccccc1N=Nc1ccc(O)cc1	m5-HT2A agonist 19 (no result: Ins promoter up)
C=C[C@@H]1c2cc(C)ccc2N(S(=O)(=O)c2ccc(C)cc2)[C@H](c2ccccc2C(F)(F)F)C1(C#N)C#N	none (no result: Ins promoter up, Calb FLC)
Cc1conc1NC(c1cccs1)c1ccc2cccnc2c1O (configuration not stated)	Calb FLC 87 (no result: SR-BI HDL uptake, m5-HT2A agonist, SR-BI DiI-HDL act)
Cc1ccc(C)c(NC(=O)C2CCCC2)c1	none (no result: Ins promoter up)
Cc1cnc(C(=O)NC2CC(C)(C)Cc3c2cnn3-c2cccc(F)c2)cn1 (configuration not stated)	none (no result: Ins promoter up)
O=C(N/N=C/c1cccc(Cl)c1Cl)Nc1ccccc1	none (no result: Ins promoter up)
COc1ccc(C(=O)Nc2nc3cc(OC)c(OC)cc3c(=O)[nH]2)cc1	SR-BI HDL uptake 86 (no result: Calb FLC)
Cc1cc(NC(=O)c2cc3cccc([N+](=O)[O-])c3[nH]2)ccc1F	SR-BI HDL uptake 77
O=C(N/N=C/c1ccccc1O)c1cccc(C(F)(F)F)c1	SR-BI HDL uptake 136, Ins promoter up inconclusive, Calb FLC 80
CCOC(=O)c1c(C)[nH]c(C(=O)CN2CC(C)OC(C)C2)c1C (configuration not stated)	m5-HT2A agonist 16.7
CCOC(CNC(=O)c1cc2c(=O)n(CC)c3ccccc3c2s1)OCC	SR-BI HDL uptake 82 (no result: Ins promoter up)
COc1cc(C(=O)Nc2ccc3c(c2)CCCN3C(=O)c2ccco2)c([N+](=O)[O-])cc1OC	SR-BI HDL uptake 76 (no result: Ins promoter up)
COc1ccc(-c2ccc(SCC(=O)NC3CCCCC3)nn2)cc1OC	none (no result: SR-BI HDL uptake, SR-BI DiI-HDL act, Ins promoter up)
CN(C)c1ccc(C2CC(=O)OC3=C2C(=O)CC(C)(C)C3)cc1 (configuration not stated)	SR-BI DiI-HDL act 68
COC(=O)c1c(C)n(-c2ccc(C)cc2)c2ccc(O)cc12	none (no result: Ins promoter up)
Cc1cc(O)c2c(c1)CC1C3CCC4CC(=O)CCC4(C)C3CC(=O)C21C (configuration not stated)	none (no result: Ins promoter up, beta cell repl, Calb FLC)
CCN(CC)S(=O)(=O)c1cc(NC(=O)c2ccc(-n3cncn3)c([N+](=O)[O-])c2)ccc1C	none (no result: Ins promoter up)
CS(=O)(=O)Nc1ccc(C(=O)NCCSc2ccc(Cl)cc2)cc1	none (no result: Ins promoter up)
CC1(C)CC(=O)C(C(C2=C(O)CC(C)(C)CC2=O)c2ccc(Br)s2)C(=O)C1 (configuration not stated)	none
Cc1ccc(N2NC3(CCN(C(N)=O)CC3)NC2=O)cc1	Calb FLC 106 (no result: SR-BI HDL uptake, m5-HT2A agonist, SR-BI DiI-HDL act)
COc1ccc(N2CCN(C3CCCN(C(=O)C4=C(C)OCCO4)C3)CC2)cc1 (configuration not stated)	none (no result: Ins promoter up)
CCN(CC)S(=O)(=O)c1ccc2oc(C(=O)NCc3ccc(C)cc3)c(C)c2c1	SR-BI HDL uptake 76
CN(C)c1ccc(CC(=O)N2CCCCC2c2cc(C(=O)Nc3cccc4c3CCCC4)no2)cc1 (configuration not stated)	none (no result: SR-BI HDL uptake, SR-BI DiI-HDL act, Ins promoter up, beta cell repl, Calb FLC)
Cc1ccc(-c2nc(NC(=O)c3nn(C)cc3[N+](=O)[O-])sc2C)cc1	none
Cc1[nH]n(-c2ccccc2)c(=O)c1/C=N/Nc1nncc(-c2ccccc2)n1	SR-BI HDL uptake 91, Calb FLC 105
O=[N+]([O-])c1ccc(C(=Nc2cccc3ccccc23)N2CCOCC2)cc1	Calb FLC 100
O=C(NCc1cccnc1)c1cc2nc(-c3ccc4c(c3)OCO4)cc(C(F)(F)F)n2n1	none (no result: SR-BI HDL uptake, SR-BI DiI-HDL act)
CC(C)C(=O)NC(c1cccs1)c1cc([N+](=O)[O-])c2cccnc2c1O (configuration not stated)	Calb FLC 90
Cc1ccc(/C(=N\O)c2oc3c(C)c4oc(=O)cc(C)c4cc3c2C)cc1	Ins promoter up inconclusive
CCC1CCC(C(=O)NC(C(=O)NCCN2CCOCC2)C(C)C)CC1 (configuration not stated)	none (no result: SR-BI HDL uptake, SR-BI DiI-HDL act, Ins promoter up)
O=C(COC(=O)c1cc([N+](=O)[O-])ccc1N1CCOCC1)c1ccccc1	none (no result: Ins promoter up)
CCC1CCc2c(sc(NC(=O)c3cccnc3)c2C(N)=O)C1 (configuration not stated)	SR-BI HDL uptake 77
CCOc1cc(NC(=S)Nc2ccccc2OC)c(OCC)cc1NC(=O)c1ccccc1C	SR-BI HDL uptake 87
O=C(Cc1ccccc1)N/N=C/c1ccccc1Cl	Calb FLC 116
CCCCNC(=O)C1CC(=O)N(C2CCCCC2)C1 (configuration not stated)	Ins promoter up 3
CCCCCCCCN1C(=O)[C@H](CC(=O)NCCc2ccccc2OC)C[C@@]2(C(=O)OC)CC(C)(C)CC=C12	none (no result: SR-BI HDL uptake, SR-BI DiI-HDL act, Ins promoter up, beta cell repl, Calb FLC)
COc1cc(C(=O)Oc2c(OC)cc(C(=S)N3CCOCC3)cc2OC)cc(OC)c1OC	none (no result: Ins promoter up)
O=C(CC12CC3CC(CC(C3)C1)C2)NCC(=O)N1CCc2ccccc2C1	Ins promoter up 3.3
O=C(O)c1ccc(-c2nc(-c3ccc(Cl)cc3Cl)cs2)cc1	none
CCCCC(=O)NC(c1ccc(N(C)C)cc1)c1ccc2cccnc2c1O (configuration not stated)	Calb FLC 93.9 (no result: Ins promoter up)
COc1ccc2ccccc2c1/C=N/NC(=O)c1cccc([N+](=O)[O-])c1	SR-BI HDL uptake 86 (no result: Ins promoter up)
C/C=C/c1cccc(-c2nc(C(=O)NC3CCC3)cc3c2[C@@H](CCO)N(S(=O)C(C)(C)C)C3)c1 (some centres not stated)	none (no result: SR-BI HDL uptake, SR-BI DiI-HDL act, Ins promoter up, beta cell repl, Calb FLC)
CC(=O)N1CCC(C(=O)Nc2ccc(S(=O)(=O)N3CCCCC3)cc2)CC1	none (no result: Ins promoter up)
O=C(Oc1c(CN2CCOCC2)cc(Cl)c2cccnc12)c1ccccc1Cl	Calb FLC 100
C/C(=N\NC(N)=S)c1ccc2c(c1)OCCO2	SR-BI HDL uptake 76
O=C(NCc1ccco1)c1cc2nc(-c3ccc4c(c3)OCO4)cc(C(F)(F)F)n2n1	SR-BI HDL uptake 72

Screens as filed in PubChem BioAssay.
